The values below come from ChEMBL document CHEMBL1212739, “Clindamycin-induced CovS-mediated regulation of the production of virulent exoproteins streptolysin O, NAD glycohydrolase, and streptokinase in Streptococcus pyogenes” (2010).

By MIC is commonly meant the least concentration at which growth counts as inhibited. Low values mean inhibition by little substance, high ones a need for much substance.

In assay [1] the test system is Streptococcus pyogenes. As to the kind of experiment: Antibacterial activity against Streptococcus pyogenes D2TY. The assay is classed as functional. The method, boiled down:
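MICs of clindamycin hydrochloride determined for S. pyogenes M1 strain D2TY (STSS clinical isolate) by broth microdilution and by Etest, following CLSI guidelines. Bacteria grown at 37°C without agitation in brain heart infusion broth with 0.3% yeast extract. Resistance breakpoint taken as MIC above 1 μg/ml.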

Assay [2] has as its system Streptococcus pyogenes. As to the kind of experiment: Induction of slo mRNA expression in drug-resistant Streptococcus pyogenes D2TY at 1 ug/ml by Northern blot analysis. It counts as functional, organism-based. The method, boiled down:
(§1)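 Cells grown static at 37°C in 5 ml BHI-YE, with 1 μg/ml CLI or none added at inoculation, and harvested at OD660 ≈0.8 (late log). Total RNA was DNase-treated. About 1 μg was run on 1% agarose with 1.1 M formaldehyde and blotted to nylon. Probes were 32P-labeled nga, slo, ska, covS or covR DNA, quantified by autoradiography/bioimaging. Triplicate assays from at least two independent cultures.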

For assay [3], the system named is Streptococcus pyogenes. As to the kind of experiment: Induction of nga mRNA expression in drug-resistant Streptococcus pyogenes D2TY at 1 ug/ml by Northern blot analysis. It counts as functional, organism-based. The gist of the method: as §1
For assay [4], the system named is Streptococcus pyogenes. As to the kind of experiment: Induction of ska mRNA expression in drug-resistant Streptococcus pyogenes D2TY at 1 ug/ml by Northern blot analysis. The assay is classed as functional, organism-based. The method, boiled down: as §1
Assay [5] has as its system Streptococcus pyogenes. As to the kind of experiment: Induction of Slo protein production in drug-resistant Streptococcus pyogenes D2TY at 1 ug/ml by Western blot analysis. It counts as functional, organism-based. The method, boiled down:
(§2)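 Strain D2TY or its covS knockout, grown from −80°C stock at 37°C without agitation in 5 ml BHI-YE (0.3% yeast extract) containing protease inhibitor E-64, with or without 1 μg/ml CLI. Supernatant proteins run on SDS-PAGE and blotted to PVDF. Rabbit anti-Slo, anti-Nga or anti-Ska (1:2,000) applied for 16 h at room temperature. HRP goat anti-rabbit IgG (1:2,000) used as secondary. Triplicate assays from at least two independent cultures.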

The subject of assay [6] is Streptococcus pyogenes. As to the kind of experiment: Induction of Nga protein production in drug-resistant Streptococcus pyogenes D2TY at 1 ug/ml by Western blot analysis. It counts as functional, organism-based. The gist of the method: as §2
In assay [7] the test system is Streptococcus pyogenes. Nature of the assay: Induction of Ska protein production in drug-resistant Streptococcus pyogenes D2TY at 1 ug/ml by Western blot analysis. The assay is classed as functional, organism-based. The gist of the method: as §2
(In western blotting, separated proteins are transferred to a membrane and probed.)

In assay [8] the test system is Streptococcus pyogenes. Nature of the assay: Induction of covS mRNA expression in drug-resistant Streptococcus pyogenes D2TY in BHI-YE supplemented medium at 1 ug/ml by Northern blot analysis. It counts as functional, organism-based. The gist of the method:
as §1

Assay [9] has as its system Streptococcus pyogenes. Nature of the assay: Induction of covS mRNA expression in drug-resistant Streptococcus pyogenes D2TY delta covS mutant at 1 ug/ml by Northern blot analysis. It counts as functional, organism-based. The gist of the method: as §1
Assay [10] deals with Streptococcus pyogenes. Nature of the assay: Induction of covR mRNA expression in drug-resistant Streptococcus pyogenes D2TY delta covS mutant at 1 ug/ml by Northern blot analysis. It counts as functional, organism-based. The gist of the method:
as §1

In assay [11] the test system is Streptococcus pyogenes. Nature of the assay: Induction of two-component sensor kinase CovS expression in drug-resistant Streptococcus pyogenes D2TY delta covS mutant at 1 ug/ml by Northern blot analysis. The assay is classed as functional, organism-based. The method, boiled down: as §1
The subject of assay [12] is Streptococcus pyogenes. As to the kind of experiment: Decrease in slo mRNA expression in drug-resistant Streptococcus pyogenes D2TY isogenic delta covS mutant in BHI-YE supplemented medium at 1 ug/ml by Northern blot analysis. The assay is classed as functional, organism-based. The gist of the method:
as §1

Assay [13] concerns Streptococcus pyogenes. As to the kind of experiment: Decrease in nga mRNA expression in drug-resistant Streptococcus pyogenes D2TY isogenic delta covS mutant in BHI-YE supplemented medium at 1 ug/ml by Northern blot analysis. The assay is classed as functional, organism-based. The method, boiled down:
as §1

Assay [14] has as its system Streptococcus pyogenes. Nature of the assay: Decrease in ska mRNA expression in drug-resistant Streptococcus pyogenes D2TY isogenic delta covS mutant in BHI-YE supplemented medium at 1 ug/ml by Northern blot analysis. The assay is classed as functional, organism-based. The gist of the method: as §1
In assay [15] the test system is Streptococcus pyogenes. Nature of the assay: Decrease in Slo protein production in drug-resistant Streptococcus pyogenes D2TY isogenic delta covS mutant in BHI-YE supplemented medium at 1 ug/ml by Western blot analysis. The assay is classed as functional, organism-based. The gist of the method: as §2
In assay [16] the test system is Streptococcus pyogenes. As to the kind of experiment: Decrease in Nga protein production in drug-resistant Streptococcus pyogenes D2TY isogenic delta covS mutant in BHI-YE supplemented medium at 1 ug/ml by Western blot analysis. It counts as functional, organism-based. The method, boiled down:
as §2

Assay [17] concerns Streptococcus pyogenes. Nature of the assay: Decrease in Ska protein production in drug-resistant Streptococcus pyogenes D2TY isogenic delta covS mutant in BHI-YE supplemented medium at 1 ug/ml by Western blot analysis. The assay is classed as functional, organism-based. The method, boiled down: as §2

The source made the active and inactive calls. No cut-off for these calls is given here.

On to `CCC[C@@H]1C[C@@H](C(=O)N[C@@H]([C@H]2O[C@H](SC)[C@H](O)[C@@H](O)[C@H]2O)[C@H](C)Cl)N(C)C1.Cl` [CLINDAMYCIN HYDROCHLORIDE], for which, in the assay with Streptococcus pyogenes [1], the minimal inhibitory concentration (MIC) stood at 256 µg/mL. In addition, the outcome in the assay with Streptococcus pyogenes [2], with Streptococcus pyogenes [3], in the assay on Streptococcus pyogenes [4], in the assay on Streptococcus pyogenes [5], in the assay on Streptococcus pyogenes [6] and with Streptococcus pyogenes [7] was Active. The outcome in the assay on Streptococcus pyogenes [8], in the assay on Streptococcus pyogenes [12], in the assay with Streptococcus pyogenes [13], with Streptococcus pyogenes [14], with Streptococcus pyogenes [15] and with Streptococcus pyogenes [16] was Active. For the same compound, in the assay on Streptococcus pyogenes [17], the result was Active. Further, the result with Streptococcus pyogenes [9], in the assay on Streptococcus pyogenes [10] and in the assay with Streptococcus pyogenes [11] was inactive.
